Results taken from ChEMBL document CHEMBL1146852, “Synthesis and pharmacological characterization of novel fluorescent histamine H2-receptor ligands derived from aminopotentidine” (Bioorg Med Chem Lett, 2006).
pEC50: −log10 of the molar value.

What was measured:
Format in all cases: functional
[1] = Antagonist activity at guinea pig H2R-Gsalpha fusion protein expressed in sf9 cells by GTPase assay; details: Cavia porcellus
Method in brief: (§1)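 Inhibition of histamine-stimulated high-affinity GTP hydrolysis in Sf9 membranes expressing hH2R-Gsα or gpH2R-Gsα fusion proteins. KB came from non-linear curve fitting. Means SD of three experiments.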

[2] = target: Histamine H1 receptor (Homo sapiens) (UniProt P35367); assay: Antagonist activity at human recombinant H1R expressed in sf9 cells assessed as inhibition of histamine-stimulated GTP hydrolysis
[3] = Antagonist activity at human H2R-Gsalpha fusion protein expressed in sf9 cells by GTPase assay; method in brief: as §1
[4] = Ratio of antagonist activity at human H2R-Gsalpha fusion protein to guinea pig H2R-Gsalpha fusion protein expressed in sf9 cells
Histamine H2 receptor [5] = target: T1, Histamine H2 receptor (Homo sapiens, UniProt P25021); assay: Binding affinity to human H2R expressed in sf9 cells by adenylyl cyclase assay
[6] = target: Histamine H2 receptor (Cavia porcellus) (UniProt P47747); assay: Binding affinity to guinea pig H2R expressed in sf9 cells by adenylyl cyclase assay
Histamine H2 receptor [7] = target: T1, Histamine H2 receptor; assay: Agonist activity at human H2R
Method in brief: (§2)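 GTPase activity in Sf9 insect cell membranes expressing hH2R-GsαS or gpH2R-GsαS fusion proteins. Curves were fitted by non-linear regression. Means SD of three experiments.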

Histamine H2 receptor [8] = target: Histamine H2 receptor (Cavia porcellus, UniProt P47747); assay: Agonist activity at guinea pig H2R; method in brief: as §2
Histamine H2 receptor [9] = target: T1, Histamine H2 receptor; assay: Agonist activity at human H2R relative to histamine; method in brief: as §2
[10] = target: Histamine H2 receptor (Cavia porcellus) (UniProt P47747); assay: Agonist activity at guinea pig H2R relative to histamine; method in brief: as §2

T1 sequence (P25021 whole entry): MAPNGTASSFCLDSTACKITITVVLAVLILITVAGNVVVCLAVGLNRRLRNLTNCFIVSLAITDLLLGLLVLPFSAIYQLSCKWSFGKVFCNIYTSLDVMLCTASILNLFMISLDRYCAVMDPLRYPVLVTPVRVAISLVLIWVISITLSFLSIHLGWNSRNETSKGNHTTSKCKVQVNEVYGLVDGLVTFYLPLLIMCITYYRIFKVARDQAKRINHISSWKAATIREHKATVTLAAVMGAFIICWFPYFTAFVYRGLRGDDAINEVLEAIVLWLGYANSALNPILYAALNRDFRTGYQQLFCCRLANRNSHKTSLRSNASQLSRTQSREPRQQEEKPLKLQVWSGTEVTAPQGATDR
Chain of Histamine H2 receptor (Cavia porcellus) (P47747 whole entry): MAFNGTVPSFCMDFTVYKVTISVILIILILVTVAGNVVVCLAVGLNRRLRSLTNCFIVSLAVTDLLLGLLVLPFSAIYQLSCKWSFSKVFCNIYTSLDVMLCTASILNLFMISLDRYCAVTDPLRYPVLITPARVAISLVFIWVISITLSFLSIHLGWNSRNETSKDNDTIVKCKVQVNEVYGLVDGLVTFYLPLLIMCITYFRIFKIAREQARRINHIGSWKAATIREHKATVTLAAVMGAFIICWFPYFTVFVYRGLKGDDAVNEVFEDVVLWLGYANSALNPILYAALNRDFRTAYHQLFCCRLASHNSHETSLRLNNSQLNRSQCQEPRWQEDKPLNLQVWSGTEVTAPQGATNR
Chain of Histamine H1 receptor (Homo sapiens) (P35367 whole entry, the tested form may be a part): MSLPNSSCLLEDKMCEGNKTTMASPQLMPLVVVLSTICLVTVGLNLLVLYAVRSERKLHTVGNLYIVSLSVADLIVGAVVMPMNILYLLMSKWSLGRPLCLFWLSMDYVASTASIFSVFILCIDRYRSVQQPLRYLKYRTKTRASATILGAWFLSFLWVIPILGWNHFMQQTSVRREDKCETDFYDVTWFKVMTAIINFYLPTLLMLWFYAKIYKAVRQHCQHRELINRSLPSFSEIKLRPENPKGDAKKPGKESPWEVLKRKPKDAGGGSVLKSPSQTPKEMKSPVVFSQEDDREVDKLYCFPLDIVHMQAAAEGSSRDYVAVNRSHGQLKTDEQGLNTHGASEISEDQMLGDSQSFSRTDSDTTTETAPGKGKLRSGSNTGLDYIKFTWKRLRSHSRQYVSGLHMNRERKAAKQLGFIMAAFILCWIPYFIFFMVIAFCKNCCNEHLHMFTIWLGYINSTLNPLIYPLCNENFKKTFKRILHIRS
Chain of Histamine H2 receptor (Cavia porcellus, UniProt P47747) (P47747 whole entry): as the sequence (P47747 whole entry) above

Row | Structure (SMILES) | Kb [1] [nM] | Kb [2] [nM] | Kb [3] [nM] | Ratio [4] | Kb (Histamine H2 receptor [5]) [nM] | Kb [6] [nM] | pEC50 (Histamine H2 receptor [7]) | pEC50 (Histamine H2 receptor [8]) | Activity (Histamine H2 receptor [5]; filed as partial agonist) | Efficacy (Histamine H2 receptor [9]) [%] | Efficacy [10] [%] | Activity ([6]; filed as partial agonist)
1 | O=C(CCCCCNC(=O)COc1ccc(/C=C/C2=[N+]3C(=Cc4ccc(-c5ccc[nH]5)n4[B-]3(F)F)C=C2)cc1)NCCCOc1cccc(CN2CCCCC2)c1 | 150 | > 30000 | 640 | 4.27 | – | – | – | – | – | – | – | –
2 | N#CN/C(=N\CCCCCCN)NCCCOc1cccc(CN2CCCCC2)c1 | 75 | > 30000 | 1800 | 24 | 2500 | 33 | – | – | – | – | – | –
3 | CC1(C)C(=CC=CC=CC2=[N+](CCCCS(=O)(=O)[O-])c3ccccc3C2(C)C)N(CCCCCC(=O)NCCN=C(NC#N)NCCCOc2cccc(CN3CCCCC3)c2)c2ccccc21 | – | – | – | – | – | – | 6.80 | 7.05 | – | – | – | –
4 | CC1(C)C(/C=C/C=C/C=C2/N(CCCCCC(=O)NCC/N=C(\NC#N)NCCCOc3cccc(CN4CCCCC4)c3)c3ccccc3C2(C)C)=[N+](CCCCS(=O)(=O)[O-])c2ccccc21 | 58 | > 30000 | 47 | 0.81 | – | – | – | – | Partial agonist | 58 | 65 | Partial agonist
5 | NCCCOc1cccc(CN2CCCCC2)c1 | 6800 | > 30000 | 15000 | 2.2 | – | – | – | – | – | – | – | –
6 | N#CN/C(=N\CCCCCCNC(=O)CCCCCNC(=O)COc1ccc(/C=C/C2=[N+]3C(=Cc4ccc(-c5ccc[nH]5)n4[B-]3(F)F)C=C2)cc1)NCCCOc1cccc(CN2CCCCC2)c1 | 190 | > 30000 | 260 | 1.37 | – | – | – | – | – | – | – | –
7 | N#CN/C(=N\CCN)NCCCOc1cccc(CN2CCCCC2)c1 | 2300 | > 30000 | 9300 | 4.04 | – | – | – | – | – | – | – | –
8 | N#CN/C(=N\CCNC(=O)c1ccc(N)cc1)NCCCOc1cccc(CN2CCCCC2)c1.O=C(O)C(=O)O [AMINOPOTENTIDINE OXALATE] | 280 | – | 220 | 0.79 | – | – | – | – | – | – | – | –
